Bioassay records (PubChem)
Sampled rows, rich in hits. Any-hit rate of the full collection: about 1.7%.
ARNT-TACC3 inh = disrupts binding between human ARNT and TACC3. AlphaScreen His-ARNT PAS-B/GST-TACC3 binding, luminescence; TACC3 fragment carries E629A point mutation. inhibition, % at 9.99 µM. actives 0.66% (n = 390,000). AID 623870;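 active = mean inhibition of replicates at least 50% and at least half of replicates each reaching 50%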;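 note: 0% = complete ARNT plus TACC3 wells and 100% = ARNT alone without TACC3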
AI-2 QS modul = modulates the Vibrio harveyi AI-2 quorum sensing system; activity change, % at 7.5 µM; Vibrio harveyi JMH597 AI-2 luminescence/OD600 ratio, 9 h; active compounds read low; strain lacks LuxN and CqsS sensors; 0 = neutral-control median; actives 0.4% (n = 300,000); in the data active = activity change below about -75%, passing the limit was not always enough;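 note: luminescence divided by OD600 gain over 9 h not by final OD600 alone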
CAL PDZ FP-1 = CAL PDZ (human) peptide binding inhibition. Q9HD26. purified CAL PDZ, TMR-peptide fluorescence polarization, 1 h. inhibition, % at 24.9 µM. actives 0.92% (n = 300,000). AID 602252;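 active = mean inhibition of at least 30% with at least half of replicates also reaching 30%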;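 note: 0% = DMSO neutral control and 100% = excess unlabeled competitor peptide PRC23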
Rce1 inhib = inhibitors of yeast Ras-converting enzyme | Q03530 | yeast membranes, quenched prenylated peptide cleavage fluorescence | calls only | actives 0.27% (n = 290,000);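 active = fall in fluorescence gain of 50% or more versus controls, with final raw signal at or below 3038400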;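 note: plate controls were neutral control wells for no effect and wells lacking membranes for full effect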
Target sequence (Q03530 whole entry, looked up): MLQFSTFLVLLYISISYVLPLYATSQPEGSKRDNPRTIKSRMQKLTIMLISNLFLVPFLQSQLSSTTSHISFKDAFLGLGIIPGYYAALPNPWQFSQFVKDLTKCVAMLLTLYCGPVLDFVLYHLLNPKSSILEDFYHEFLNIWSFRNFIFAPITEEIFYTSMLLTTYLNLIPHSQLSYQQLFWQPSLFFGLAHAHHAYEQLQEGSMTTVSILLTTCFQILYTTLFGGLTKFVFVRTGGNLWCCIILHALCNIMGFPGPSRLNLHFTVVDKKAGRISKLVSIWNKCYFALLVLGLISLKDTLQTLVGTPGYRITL
CAL PDZ FP-2 = blocks peptide binding to human CAL PDZ domain; Q9HD26; purified CAL PDZ, TMR-peptide fluorescence polarization, 1 h; AID 504414; inhibition, % at 20 µM; actives 0.02% (n = 330,000);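 active = highest replicate inhibition of at least 40%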;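 note: plate controls were DMSO neutral control wells for no effect and unlabeled competitor peptide control wells for full effect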
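Assay system – tagged CAL PDZ protein CerCALP, purified · Timing – 1 h at RT · Compound – single point, 20 µM · Measured by – fluorescence polarization from S- and P-plane intensities, G-factor corrected · Evaluation – inhibition from polarization loss · Probe or stimulus – TMR reporter peptide T*-PRC34 · Buffer or medium – pH 7.4 phosphate-saline buffer, reducing agent, detergent, IgG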
* hit, by the source's call; i = inactive; · = not tested or not shown; + = active, no number; ! = not confirmed by another sample.

SMILES	ARNT-TACC3 inh	AI-2 QS modul	CAL PDZ FP-1	Rce1 inhib	CAL PDZ FP-2
c1ccc(Nc2nc(-c3ccncc3)cs2)cc1	-2	12	-4	i	1
COC(=O)CNC(=O)CCC(=O)N1CCN(C(c2ccccc2)c2ccccc2)CC1	0	12	-3	i	0
CC(NCc1ccco1)C(=O)N1CCc2ccccc2C1 (centres undefined)	-2	8	1	i	0
Oc1ccc(/C=N/n2cc(-c3ccccc3)[nH]c2=S)cc1	8	30	·	+	1
CN(C)CC(=O)c1c(N)n(Cc2ccccc2)c(=O)n(C)c1=O	-4	10	82*	i	-2
CCCCCCCCCCOC(=O)Cn1c(COc2ccccc2C)[n+](C)c2ccccc21	-1	208	-6	+	0
CN(C)/C=N/c1c(C#N)cnn1-c1ccccc1	-6	21	-2	i	-2
COc1ccc2c(CC(=O)Nc3ccccc3OC)coc2c1	-2	0	·	i	0
COC(=O)c1ccccc1NC(=S)N1CCN(C2CCCCC2)CC1	2	28	61*	i	-1
Cc1ccc(N2CCN(C(=S)c3ccc(N(C)C)cc3)CC2)cc1	4	19	-3	i	-1
O=C(COc1ccc2c(c1)OCO2)Nc1nccs1	-1	9	53*	i	0
CCOC(=O)C1Nc2ccc(C(=O)O)cc2C2C=CCC12 (centres undefined)	9	-4	44*	i	·
COc1ccccc1CNC(=O)C(NS(=O)(=O)c1cccc2nsnc12)C(C)C (centres undefined)	-3	17	-2	i	-1
COC(=O)C1=CNC=C(C(=O)OC)C1c1ccccc1Cl	0	·	-3	·	-4
COc1ccc(N2C(=O)C3C4C=CC(c5ccccc5)(C3C2=O)C2C(=O)N(c3ccc(OC)cc3)C(=O)C42)cc1 (centres undefined)	-3	31	1	i	1
COc1ccccc1OCC(=O)NCCS(=O)(=O)N1CCN(c2ccc(F)cc2)CC1	1	19	54*	i	0
CCn1ncc(/C=N/N=C2\CCC3C4CCc5cc(O)ccc5C4CCC23C)c1C (centres undefined)	5	-7	46*	i	0
C=CCn1c(NCCOC)nc2c1c(=O)n(C)c(=O)n2C	-5	9	44*	i	1
Cc1ccc2nc(N3C(=O)C(O)=C(C(=O)c4ccco4)C3c3cccs3)sc2c1 (centres undefined)	-1	72	-16	i	-10
c1ccc(CNc2nc(NCc3ccccc3)c3ccccc3n2)cc1	4	26	·	+	22
C[C@H]1CN([C@@H](C)CO)C(=O)c2cc(NS(=O)(=O)c3ccc(Cl)cc3)ccc2O[C@@H]1CN(C)S(=O)(=O)c1cccs1	2	·	·	·	·
Cc1ccc(NCc2ccc(O)c3ncccc23)cc1	0	7	7	i	0
Nc1cccc(NC(=O)c2ccco2)c1	-5	-8	-3	i	·
COc1cccc(NC(=O)c2ccc3nsnc3c2)c1	·	14	49*	i	-2
CCN(CC)c1ccc(/C=N/NC(=S)NCc2ccc(OC)cc2)cc1	6	10	-4	+	-2
SMILES	ARNT-TACC3 inh	AI-2 QS modul	CAL PDZ FP-1	Rce1 inhib	CAL PDZ FP-2
Cc1cc(Cl)cc(C)c1OCC(=O)NC1CCCCCC1	·	·	48*	·	0
COC(=O)CCC(=O)OC1(C)C(=O)C=C2C=C(C3CC3)N(CCc3ccccn3)C=C2C1=O (centres undefined)	11*	9	1	i	0
COc1ccc(NC(=O)N(C)C[C@H]2Oc3ccc(NC(=O)c4ccncc4)cc3C(=O)N([C@@H](C)CO)C[C@H]2C)cc1	-4	·	·	·	·
O=C(CN(Cc1ccccc1)S(=O)(=O)c1ccc(F)cc1)NCCC1=CCCCC1	-7	1	73*	i	25
NC(=N\N=Cc1ccco1)/C(N)=N/N=Cc1ccco1	63*	·	-1	·	-3
Cc1ccccc1C(=O)NC(CC(C)C)C(=O)N1CCN(c2ccccc2)CC1 (centres undefined)	4	16	35*	i	-1
COc1ccc(N(C(=O)c2snc(C(N)=O)c2N)C(C(=O)NC2CCCC2)c2ccc(F)cc2)c(OC)c1 (centres undefined)	-8	-5	-12	i	-2
OCCN(Cc1nc(-c2ccc3c(c2)OCO3)no1)Cc1cccs1	-4	12	-2	i	-2
c1ccn(CCc2ccncc2)c1	-7	·	-7	·	0
CN1C(=O)[C@@H]2[C@@H]3C[C@@H]([C@H]4ON=C(c5ccccc5OCC#N)[C@@H]34)[C@@H]2C1=O	-2	10	-4	i	0
CCC(C)Nc1nc(-c2ccccn2)nc2ccccc12 (centres undefined)	62*	47	-2	i	-1
CCN(CC)CCNC(=O)c1ccc(NC(=O)c2ccc(S(=O)(=O)N(C)c3ccccc3OC)cc2)cc1	3	·	-6	·	-4
CC1CN(C(=O)c2cc3cc(Cl)cc(Cl)c3oc2=O)CC(C)O1 (centres undefined)	·	20	-1	i	-1
CCOC(=O)c1cnn(-c2ccccc2)c1N	-24	25	2	i	-2
NS(=O)(=O)c1ccc(NC(=O)/C=C/c2cn(-c3ccccc3)nc2-c2cccc(Cl)c2)cc1	19	18	1	+	-2
O=C(CCSc1nnc(-c2ccncc2)o1)Nc1ccccc1	-4	32	-3	i	-1
Cc1cccc(C)c1NC(=S)N(CCN(C)C)C(C)c1ccccn1 (centres undefined)	45*	26	12	i	0
CCCc1cc(=O)oc2cc(O[C@@H]3O[C@H](CO)[C@@H](O)[C@H](O)[C@H]3O)ccc12	19	-1	-2	i	1
Nc1nc(SCC(=O)c2ccc(Cl)cc2)c2ncn(C3OC(CO)C(O)C3O)c2n1 (centres undefined)	2	·	53*	·	7
CCOC(=O)CSc1nnc(-c2ccoc2C)n1-c1ccc(C)cc1	5	7	45*	i	1
O=C(CSc1ncnc2ccccc12)NC1CCS(=O)(=O)C1 (centres undefined)	-17	·	-20	·	-3
COc1ccc(-c2nnn(-c3cc(Cl)cc(Cl)c3)c2N)cc1	3	18	1	i	-1
COc1cc2c(cc1OC)C(c1ccc(C(F)(F)F)cc1)CC(=O)N2 (centres undefined)	-4	·	0	·	1
COc1cc(/C=N\NC(=O)c2sc(N)nc2C)cc(OC)c1OC	49*	12	4	i	-2
Cc1ccc(N2CCN(C(=S)Nc3ccccc3)CC2)cc1	-1	44	86*	i	0
Cc1cccc(NC(=O)CS(=O)(=O)c2c[nH]c3ccccc23)c1C	-1	20	55*	i	-2
